Consider two molecules from ChEMBL document CHEMBL1140039, “Aglycone exploration of C-arylglucoside inhibitors of renal sodium-dependent glucose transporter SGLT2” (Bioorg Med Chem Lett, 2008).

One data set deals with Liver microsomes. Briefly: Metabolic stability in Sprague-Dawley rat liver microsomes at 10 uM. For orientation: Liver microsomes are a subcellular fraction often used to study metabolism.
Another data set relates to Mus musculus. Briefly: Effect on glucose concentration in Swiss Webster mouse urine at 0.3 mg/kg, iv. The data set is classed as ADME, organism-based. On the set-up: dose 0.3 mg/kg, route intravenous. Particulars: in vivo. The essentials:
(§1)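 Fasted male rats or mice were anesthetized with i.p. ketamine:xylazine (.001 mL/g), and the bladder was cannulated via an abdominal incision. Drug was given intravenously. Urine was collected over 60 min in 10-min intervals and assayed for glucose concentration.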

In another data set the test system is Rattus norvegicus. Briefly: Effect on glucose concentration in Sprague-Dawley rat urine at 1 mg/kg, iv. The data set is classed as ADME, organism-based. On the set-up: dose 1 mg/kg, route intravenous. Particulars: in vivo. The essentials: as §1
Data set [1] deals with T1, Sodium/glucose cotransporter 2 (Homo sapiens, UniProt P31639).
T1 sequence (P31639 whole entry): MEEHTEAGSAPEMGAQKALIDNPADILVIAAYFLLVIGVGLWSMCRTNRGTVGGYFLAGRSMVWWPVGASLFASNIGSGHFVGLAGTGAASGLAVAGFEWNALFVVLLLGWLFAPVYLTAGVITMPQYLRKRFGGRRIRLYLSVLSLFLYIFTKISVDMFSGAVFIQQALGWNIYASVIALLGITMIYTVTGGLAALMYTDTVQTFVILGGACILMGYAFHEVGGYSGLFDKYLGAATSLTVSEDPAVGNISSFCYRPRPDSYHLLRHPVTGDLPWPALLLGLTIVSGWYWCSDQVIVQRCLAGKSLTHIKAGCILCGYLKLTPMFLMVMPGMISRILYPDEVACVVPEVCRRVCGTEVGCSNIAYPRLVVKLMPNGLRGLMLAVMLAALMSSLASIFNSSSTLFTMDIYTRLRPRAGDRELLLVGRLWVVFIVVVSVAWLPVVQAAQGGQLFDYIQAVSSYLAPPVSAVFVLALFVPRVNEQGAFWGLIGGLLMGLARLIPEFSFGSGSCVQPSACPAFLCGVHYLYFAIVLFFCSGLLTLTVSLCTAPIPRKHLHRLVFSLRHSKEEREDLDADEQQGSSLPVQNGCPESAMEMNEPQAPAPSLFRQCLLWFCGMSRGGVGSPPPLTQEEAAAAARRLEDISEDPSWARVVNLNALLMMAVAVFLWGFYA
The data set is described as follows: Inhibition of human SGLT2 expressed in Xenopus oocyte assessed as [14C]alpha-methyl glucopyranoside uptake.

The species named for another data set is Homo sapiens. The data set is described as follows: Selectivity for human SGLT2 over human SGLT1 expressed in Xenopus oocyte.

Turning to `Cc1ccc(Cc2cccc([C@@H]3O[C@H](CO)[C@@H](O)[C@H](O)[C@H]3O)c2)cc1`, the Stability result with Liver microsomes is listed as “Stable”. In addition, the urinary glucose in the data set with Mus musculus is 600 mg/dL; with Rattus norvegicus, 230 mg/dL.

The term EC50 denotes the concentration needed to bring the measured effect to its halfway point. On to `Cc1cc(O)c(C(=O)CCc2ccc3occc3c2)c(O[C@@H]2O[C@H](CO)[C@@H](O)[C@H](O)[C@H]2O)c1`, for which the EC50 in data set [1] worked out at 50 nM. In addition, the Selectivity ratio in the data set listed under Homo sapiens came out at 4.
